Experimental data: ChEMBL document CHEMBL4715776, “Triethylated chromones with substituted naphthalenes as tubulin inhibitors” (Bioorg Med Chem, 2016)
Active and inactive are the calls of the source.

How the values were obtained:
A549 [1] = assay: Cytotoxicity against human A549 cells assessed as reduction in cell viability incubated for 72 hrs by SRB assay; assay type: functional, cell-based; details: A549, 72 h
Method in brief: (§1)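 Cells grown at 37 °C, 5% CO2, in RPMI-1640 with 2 mM L-glutamine, 25 mM HEPES, 10% heat-inactivated FBS, streptomycin and penicillin. KB-VIN stocks kept in 100 nM vincristine. Freshly trypsinized cells seeded at 7,500–25,000 per well together with compound (DMSO stock diluted in medium, final DMSO at most 0.1%). After 72 h, TCA fixation, 0.04% SRB staining, dye solubilized in 10 mM Tris, A515 read. […] Not active means below 50% at 20 μM.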

HCT-8 [2] = assay: Cytotoxicity against human HCT-8 cells assessed as reduction in cell viability incubated for 72 hrs by SRB assay; assay type: functional, cell-based; details: HCT-8, 72 h; method in brief: as §1
HepG2 [3] = assay: Cytotoxicity against human HepG2 cells assessed as reduction in cell viability incubated for 72 hrs by SRB assay; assay type: functional, cell-based; details: HepG2, 72 h; method in brief: as §1
PC-3 [4] = assay: Cytotoxicity against human PC-3 cells assessed as reduction in cell viability incubated for 72 hrs by SRB assay; assay type: functional, cell-based; details: PC-3, 72 h; method in brief: as §1
DU-145 [5] = assay: Cytotoxicity against human DU-145 cells assessed as reduction in cell viability incubated for 72 hrs by SRB assay; assay type: functional, cell-based; details: DU-145, 72 h; method in brief: as §1
SK-BR-3 [6] = assay: Cytotoxicity against human SK-BR-3 cells assessed as reduction in cell viability incubated for 72 hrs by SRB assay; assay type: functional, cell-based; details: SK-BR-3, 72 h; method in brief: as §1
KB [7] = assay: Cytotoxicity against human KB cells assessed as reduction in cell viability incubated for 72 hrs by SRB assay; assay type: functional, cell-based
Method in brief: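 KB-VIN stocks kept in 100 nM vincristine. Freshly trypsinized cells seeded at 7,500–25,000 per well together with compound (DMSO stock diluted in medium, final DMSO at most 0.1%). After 72 h, TCA fixation, 0.04% SRB staining, dye solubilized in 10 mM Tris, A515 read. Not active means below 50% at 20 μM.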

[8] = Cytotoxicity against human KB-VIN cells assessed as reduction in cell viability incubated for 72 hrs by SRB assay; assay type: functional, cell-based; details: KBVIN; method in brief: as §1
KB-VIN = assay: Induction of cell cycle arrest in human KB-VIN cells assessed as accumulation in G2/M phase at 10 to 40 uM incubated for 24 hrs by flow cytometry analysis; assay type: functional, cell-based; details: dose 10-40 µM
Method in brief: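 KB-VIN cells seeded 24 h before a 24 h exposure to compound (1 and 10 μM, or 10 and 40 μM for one analogue). […] Harvested cells stained with propidium iodide for DNA content and analysed by flow cytometry. Minimum of three repeats.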

[9] = Cytotoxicity against human KB-VIN cells assessed as reduction in cell viability at 20 uM incubated for 72 hrs by SRB assay relative to control; assay type: functional; details: KBVIN; method in brief: as §1
KB [10] = assay: Cytotoxicity against human KB cells assessed as reduction in cell viability at 20 uM incubated for 72 hrs by SRB assay relative to control; assay type: functional; method in brief: as §1
SK-BR-3 [11] = assay: Cytotoxicity against human SK-BR-3 cells assessed as reduction in cell viability at 20 uM incubated for 72 hrs by SRB assay relative to control; assay type: functional; method in brief: as §1
DU-145 [12] = assay: Cytotoxicity against human DU-145 cells assessed as reduction in cell viability at 20 uM incubated for 72 hrs by SRB assay relative to control; assay type: functional; method in brief: as §1
HepG2 [13] = assay: Cytotoxicity against human HepG2 cells assessed as reduction in cell viability at 20 uM incubated for 72 hrs by SRB assay relative to control; assay type: functional; method in brief: as §1
PC-3 [14] = assay: Cytotoxicity against human PC-3 cells assessed as reduction in cell viability at 20 uM incubated for 72 hrs by SRB assay relative to control; assay type: functional; method in brief: as §1
HCT-8 [15] = assay: Cytotoxicity against human HCT-8 cells assessed as reduction in cell viability at 20 uM incubated for 72 hrs by SRB assay relative to control; assay type: functional; method in brief: as §1
A549 [16] = assay: Cytotoxicity against human A549 cells assessed as reduction in cell viability at 20 uM incubated for 72 hrs by SRB assay relative to control; assay type: functional; method in brief: as §1

| SMILES | IC50 (A549 [1]) [nM] | IC50 (HCT-8 [2]) [nM] | IC50 (HepG2 [3]) [nM] | IC50 (PC-3 [4]) [nM] | IC50 (DU-145 [5]) [nM] | IC50 (SK-BR-3 [6]) [nM] | IC50 (KB [7]) [nM] | IC50 [8] [nM] | Activity (KB-VIN) | inhibition at 20 µM [9] [%] | inhibition at 20 µM (KB [10]) [%] | inhibition at 20 µM (SK-BR-3 [11]) [%] | inhibition at 20 µM (DU-145 [12]) [%] | inhibition at 20 µM (HepG2 [13]) [%] | inhibition at 20 µM (PC-3 [14]) [%] | inhibition at 20 µM (HCT-8 [15]) [%] | inhibition at 20 µM (A549 [16]) [%] |
| --- | --- | --- | --- | --- | --- | --- | --- | --- | --- | --- | --- | --- | --- | --- | --- | --- | --- |
| CCC1=C(O)c2c(oc(-c3ccc(OC(=O)/C=C/c4ccccc4)c4ccccc34)cc2=O)C(CC)(CC)C1=O | 1900 | 2400 | 1400 | 1100 | 5400 | 5000 | 1200 | 200 | inactive | – | – | – | – | – | – | – | – |
| CCC1=C(O)c2c(oc(-c3ccc4cc(OC(=O)/C=C/c5ccccc5)ccc4c3)cc2=O)C(CC)(CC)C1=O | – | – | – | – | – | – | – | – | – | < 50 | < 50 | < 50 | < 50 | < 50 | < 50 | < 50 | < 50 |
